Values joined by “and” are separate entries in the source; they are usually repeats but may differ in a detail not shown here. Identical values can stand only once.
Legend:
Mus musculus [1] = experiment: Dose causing a neurological deficit in 50% of mice after ip administration.; format: functional
Summary of the method: (§1)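 Traction test in male Hilltop ICR-derived mice (19-30 g, groups of 8-10) just before electroshock, 15 min after ip or 30 min after oral dosing. Mice placed on a 16-gauge, 65-cm copper wire 40 cm above the table; deficit scored as failure to stay on for 10 s. ND50 with 95% limits by Litchfield-Wilcoxon.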

Mus musculus [2] = experiment: compound was evaluated for anticonvulsant activity by maximal electroshock assay(MES) in mice after ip administration.; format: functional
Summary of the method: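 Male Hilltop ICR-derived mice, 19-30 g, groups of 8-10, given compound or aqueous vehicle […] before transcorneal electroshock (50 mA, 60 Hz, 0.2 s). Shock delivered after the traction test. ED50 with 95% confidence limits estimated from quantal data by Litchfield-Wilcoxon.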

Mus musculus [3] = experiment: Compound was evaluated for anticonvulsant activity by maximal electroshock assay(MES) in mice after po administration; 34-89; format: functional
Summary of the method: (§2)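 Male Hilltop ICR-derived mice (19-30 g), groups of 8-10, given compound or aqueous vehicle orally. The transcorneal 60-Hz shock (50 mA, 0.2 s) followed a 30 min pretreatment and a wire-hang neurological check (10 s). ED50 and 95% confidence limits were obtained from quantal data by the Litchfield-Wilcoxon method.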

Mus musculus [4] = experiment: Dose of compound causing a neurological deficit in 50% of mice after ip administration; 20-35; format: functional; summary of the method: as §1
Mus musculus [5] = experiment: Dose causing a neurological deficit in 50% of mice following p.o. administration.; format: functional; summary of the method: as §1
Mus musculus [6] = experiment: Protective index defined as ND50 (p.o.) divided by MES ED50(op); format: functional
Summary of the method: (§3)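 Ratio of ND50 from the wire traction test to MES ED50, both measured by the same route (ip or oral) in the same animals. Quantal dose-response data for each were evaluated by Litchfield-Wilcoxon.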

Mus musculus [7] = experiment: Protective index is defined as ND50 (i.p.) divided by MES ED50(i.p.); format: functional; summary of the method: as §3
Mus musculus [8] = experiment: Dose of compound causing a neurological deficit in 50% of mice after ip administration; 71-111; format: functional; summary of the method: as §1
Mus musculus [9] = experiment: Compound was evaluated for anticonvulsant activity by maximal electroshock assay(MES) in mice after ip administration; 18-28; format: functional
Summary of the method: (§4)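 Male Hilltop ICR-derived mice (19-30 g), groups of 8-10, dosed ip with compound or aqueous vehicle. After 15 min pretreatment, a transcorneal 60-Hz, 50 mA shock was given for 0.2 s. Just before the shock, each mouse was tested on a horizontal wire (10 s). Quantal data were analysed by Litchfield-Wilcoxon to give ED50 with 95% confidence limits.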

Mus musculus [10] = experiment: Compound was evaluated for anticonvulsant activity by maximal electroshock assay(MES) in mice after ip administration; 38-55; format: functional; summary of the method: as §4
Mus musculus [11] = experiment: Dose of compound causing a neurological deficit in 50% of mice after ip administration; 71-93; format: functional; summary of the method: as §1
Mus musculus [12] = experiment: Compound was evaluated for anticonvulsant activity by maximal electroshock assay(MES) in mice after po administration; 55-103; format: functional; summary of the method: as §2
Mus musculus [13] = experiment: Compound was evaluated for anticonvulsant activity by maximal electroshock assay(MES) in mice after ip administration; 20-28; format: functional; summary of the method: as §4
[14] = Lethal dose was measured in mice after ip administration.; format: toxicity, organism-based; settings: mouse, in vivo
Summary of the method: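 Male Simonsen ICR-derived mice (16-24 g), groups of three, given compound ip in increasing doses within a behavioral screen. Deaths counted on day 5, and LD50 estimated from 5-day survival. Quantal data analysed by the Litchfield-Wilcoxon method.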

Mus musculus [15] = experiment: Compound was evaluated for anticonvulsant activity by maximal electroshock assay(MES) in mice after po administration; 55-105; format: functional; summary of the method: as §2
Mus musculus [16] = experiment: Dose of compound causing a neurological deficit in 50% of mice after ip administration; 53-96; format: functional; summary of the method: as §1
Mus musculus [17] = experiment: Compound was evaluated for anticonvulsant activity by maximal electroshock assay(MES) in mice after ip administration; 18-25; format: functional; summary of the method: as §4
Rattus norvegicus [18] = experiment: Compound was evaluated for anticonvulsant activity by maximal electroshock assay(MES) in rat after po administration; 31-105; format: functional
Summary of the method: (§5)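 Male Simonsen Sprague-Dawley-derived rats, 80-110 g, groups of 8-10, dosed with compound or aqueous vehicle; pretreatment 15 min after ip or 30 min after oral dosing. Transcorneal electroshock, 150 mA, 60 Hz, 0.2 s, given after the wire test. ED50 with 95% confidence limits from quantal data by Litchfield-Wilcoxon.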

Rattus norvegicus [19] = experiment: Dose of compound causing a neurological deficit in 50% of rat after po administration.; format: functional
Summary of the method: (§6)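 Rats (Simonsen Sprague-Dawley-derived, 80-110 g, groups of 8-10) placed on a suspended 16-gauge, 65-cm copper wire just before electroshock. Deficit scored as inability to remain for 8 s. Pretreatment was 15 min ip or 30 min oral. Quantal data analysed by Litchfield-Wilcoxon to give ND50 with 95% limits.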

Mus musculus [20] = experiment: Compound was evaluated for anticonvulsant activity by maximal electroshock assay(MES) in mice after po administration.; format: functional; summary of the method: as §2
Mus musculus [21] = experiment: Compound was evaluated for anticonvulsant activity by maximal electroshock assay(MES) in mice after ip administration; 20-42; format: functional; summary of the method: as §4
Mus musculus [22] = experiment: Compound was evaluated for anticonvulsant activity by maximal electroshock assay(MES) in mice after po administration; 69-90; format: functional; summary of the method: as §2
Mus musculus [23] = experiment: Compound was evaluated for anticonvulsant activity by maximal electroshock assay(MES) in mice after ip administration; 13-43; format: functional; summary of the method: as §4
Mus musculus [24] = experiment: Compound was evaluated for anticonvulsant activity by maximal electroshock assay(MES) in mice after ip administration; 62-102; format: functional; summary of the method: as §4
Mus musculus [25] = experiment: Compound was evaluated for anticonvulsant activity by maximal electroshock assay(MES) in mice after po administration; 16-32; format: functional; summary of the method: as §2
Mus musculus [26] = experiment: Dose of compound causing a neurological deficit in 50% of mice after ip administration; 13-115; format: functional; summary of the method: as §1
Rattus norvegicus [27] = experiment: Compound was evaluated for anticonvulsant activity by maximal electroshock assay(MES) in rat after ip administration; 5.3-12; format: functional; summary of the method: as §5
Rattus norvegicus [28] = experiment: Compound was evaluated for anticonvulsant activity by maximal electroshock assay(MES) in rat after po administration; 11-42; format: functional; summary of the method: as §5
Rattus norvegicus [29] = experiment: Dose of compound causing a neurological deficit in 50% of rat after ip administration; 26-92; format: functional; summary of the method: as §6

COC(Cn1ccnc1)(OC)c1ccc2ccccc2c1
ND50 (Mus musculus [1]): >40 mg/kg
ED50 (Mus musculus [2]): > 40 mg/kg

CC1CCOC(Cn2ccnc2)(c2ccc3ccccc3c2)O1 (stereo unspecified)
ED50 (Mus musculus [3]): 56 mg/kg
ND50 (Mus musculus [4]): 26 mg/kg
ND50 (Mus musculus [5]): >100 mg/kg
PI (Mus musculus [6]): >1.8
PI (Mus musculus [7]): 1.4

CCC(=O)OC(Cn1ccnc1)c1ccc2ccccc2c1.Cl (stereo unspecified)
ND50 (Mus musculus [8]): 83 mg/kg
ED50 (Mus musculus [9]): 23 mg/kg
PI (Mus musculus [7]): 3.6

Cl.Clc1ccc(OC(Cn2ccnc2)c2ccc3ccccc3c2)cc1 (stereo unspecified)
ED50 (Mus musculus [10]): 46 mg/kg
ND50 (Mus musculus [11]): 82 mg/kg
PI (Mus musculus [7]): 1.8

Cc1ccc2cc(C(=O)Cn3ccnc3)ccc2c1.Cl
ED50 (Mus musculus [12]): 76 mg/kg
ND50 (Mus musculus [1]): >100 mg/kg
ND50 (Mus musculus [5]): >150 mg/kg
ED50 (Mus musculus [13]): 24 mg/kg
LD50 [14]: > 100 mg/kg
PI (Mus musculus [6]): >2
PI (Mus musculus [7]): >4.3

Cc1ccc2cccc(C(=O)Cn3ccnc3)c2c1.Cl
ED50 (Mus musculus [15]): 74 mg/kg
ND50 (Mus musculus [16]): 73 mg/kg
ND50 (Mus musculus [5]): >300 mg/kg
ED50 (Mus musculus [17]): 22 mg/kg
ED50 (Rattus norvegicus [18]): 52 mg/kg
ND50 (Rattus norvegicus [19]): >100 mg/kg
PI (Mus musculus [6]): >4.1 and >1.9
PI (Mus musculus [7]): 3.3

COc1ccc2cc(C(=O)Cn3ccnc3)ccc2c1.Cl
ED50 (Mus musculus [20]): > 100 mg/kg
ED50 (Mus musculus [21]): 31 mg/kg
ND50 (Mus musculus [1]): >100 mg/kg
ND50 (Mus musculus [5]): >100 mg/kg
LD50 [14]: > 100 mg/kg
PI (Mus musculus [7]): >3.3

Cc1cc2ccc(C(=O)Cn3ccnc3)cc2cc1C.Cl
ED50 (Mus musculus [22]): 78 mg/kg
ED50 (Mus musculus [23]): 25 mg/kg
ND50 (Mus musculus [1]): >100 mg/kg
ND50 (Mus musculus [5]): >100 mg/kg
PI (Mus musculus [6]): >1.3
PI (Mus musculus [7]): >4

COc1cc2cccc(C(=O)Cn3ccnc3)c2cc1OC.Cl
ED50 (Mus musculus [24]): 79 mg/kg
ND50 (Mus musculus [1]): >100 mg/kg
PI (Mus musculus [7]): >1.3

Cl.c1ccc2c(C3(Cn4ccnc4)OCCO3)cccc2c1
ED50 (Mus musculus [25]): 23 mg/kg
ND50 (Mus musculus [26]): 28 mg/kg
ND50 (Mus musculus [5]): >100 mg/kg
ED50 (Rattus norvegicus [27]): 7.8 mg/kg
ED50 (Rattus norvegicus [28]): 22 mg/kg
ND50 (Rattus norvegicus [29]): 44 mg/kg
ND50 (Rattus norvegicus [19]): ~200 mg/kg
PI (Mus musculus [6]): >4.3 and ~9

Source: ChEMBL document CHEMBL1121883, “1-(Naphthylalkyl)-1H-imidazole derivatives, a new class of anticonvulsant agents” (J Med Chem, 1981)
